Screening data (PubChem BioAssay)
Sampled rows, rich in hits. Any-hit rate of the full collection: about 2%.
LMPTP inh: LMPTP (human) inhibition | recombinant LMPTP-A, OMFP fluorogenic substrate, fluorescence intensity | AID 651560 | 0.22% of 360,000 active | inhibition, % at 20 µM;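 active = compounds that cut the enzyme signal by at least half of the control window in the single-dose screen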;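 note: plate controls were DMSO wells with enzyme plus substrate for no effect and substrate without enzyme for full effect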
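test system = LMPTP-A | amount = 0.625 nM LMPTP-A final | reagent = fluorogenic phosphatase substrate OMFP at 400 µM final | incubation = 50 min at room temperature | benchmarks = no-enzyme low control, uninhibited high control | medium = Bis-Tris pH 6.0, DTT, detergent | signal = fluorescence intensity of OMFP turnover product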
Scp-1 inhibitor: inhibitors of human Scp-1 phosphatase; Recombinant Scp1, phosphopeptide, malachite green phosphate absorbance; inhibition, % at 20 µM; 0.88% of 340,000 active;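 active = inhibition above about 50% at 20 µM, limit read from the data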;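 note: plate controls were DMSO wells with enzyme for no effect and wells lacking enzyme for full effect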
Target sequence (Q9GZU7 76-261 limits assumed): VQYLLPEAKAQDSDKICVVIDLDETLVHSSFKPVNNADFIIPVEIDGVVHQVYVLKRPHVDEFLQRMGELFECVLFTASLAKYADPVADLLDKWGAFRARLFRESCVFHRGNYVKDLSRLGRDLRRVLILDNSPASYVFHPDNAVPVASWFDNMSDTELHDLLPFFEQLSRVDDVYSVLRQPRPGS
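Times: enzyme reaction 45 min at room temperature, colour 5 min, stabilisation 30 min. Material: SCP-1 catalytic fragment, aa 76-261. Medium: Acidic Tris acetate buffer with magnesium and detergent. Signal: colorimetric free-phosphate detection, absorbance 630 nm. Read-out basis: % inhibition of SCP-1 phosphate liberation. Reagent: Phosphorylated 17-residue peptide substrate.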
CSN inh: CSN deneddylation inhibition; AID 651999; Q92905; Purified CSN, SCF-Nedd8-OG deneddylation, fluorescence polarization; 0.38% of 360,000 active; inhibition, % at 12.5 µM;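 active = pattern-corrected inhibition above about 35%, with an unprinted fluorescence ratio check between 0.5 and 1.5, limit read from the data, passing the limit was not always enough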;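 note: 0% = enzyme with substrate and 100% = substrate without enzyme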
Target sequence (Q92905 whole entry, looked up, one chain of several): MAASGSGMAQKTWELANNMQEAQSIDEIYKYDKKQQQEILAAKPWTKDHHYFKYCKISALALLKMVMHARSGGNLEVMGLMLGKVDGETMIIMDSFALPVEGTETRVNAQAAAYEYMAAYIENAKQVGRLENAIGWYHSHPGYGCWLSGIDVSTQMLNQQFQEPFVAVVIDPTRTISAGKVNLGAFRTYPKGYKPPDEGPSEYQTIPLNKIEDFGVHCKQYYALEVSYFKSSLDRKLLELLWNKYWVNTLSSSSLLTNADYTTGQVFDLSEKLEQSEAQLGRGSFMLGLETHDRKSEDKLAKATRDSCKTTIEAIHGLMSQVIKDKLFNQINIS
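assay system = purified human Csn5 enzyme expressed in HEK293T cells | amount = 0.24 nM enzyme | buffer or medium = Tris/NaCl/DTT buffer, pH 7.5 | reagent = 10 nM SCFSkp2-Nedd8OG | compound = one concentration, 12.5 µM, 0.25% DMSO | times = 90 min reaction at room temperature | signal = FP | read-out basis = % inhibition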
SUMO1-SIM PPI: alters human SUMO1 binding to SIM partners | 0.33% of 360,000 active | SUMO1 binding to a labelled peptide, TR-FRET, 1 h | inhibition, % at 20 µM; in the data active = inhibition above about 37%
Target sequence (P63165 whole entry, looked up): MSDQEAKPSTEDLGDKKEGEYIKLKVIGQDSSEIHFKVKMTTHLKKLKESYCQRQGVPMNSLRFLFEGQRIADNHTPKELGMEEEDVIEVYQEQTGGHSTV
STEP inh: inhibitors of human striatal-enriched phosphatase STEP | P54829 | recombinant STEP, OMFP fluorogenic substrate, fluorescence | inhibition, % at 20 µM | 0.25% of 360,000 active | AID 588621;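 active = inhibition at 20 µM, scaled per plate between control wells, above about 37%, limit read from the data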;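 note: 0% = DMSO with enzyme and substrate and 100% = substrate only without enzyme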
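Material: STEP (striatal-enriched tyrosine phosphatase) enzyme, cell-free; Compound dosing: 20 µM single dose in 1% DMSO; Technique: fluorescence read at 480 nm ex / 540 nm em; Times: reaction 20 min, ambient temperature; Medium: 50 mM Bis-Tris pH 6.0 with 2.5 mM DTT and 0.005% Tween 20; Also added: OMFP at 25 µM.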
DNMT1 inh: inhibitors of human DNMT1 | AID 588458 | 0.83% of 360,000 active | DNMT1 molecular beacon, Hinp1I cleavage, fluorescence | inhibition (reported as % activation of signal), % at 10 µM; in the data active = inhibition above about 50%
Beacon interf DR: beacon fluorescence artifact, dose response counter-screen; shares compounds with DNMT1 inh; molecular beacon fluorescence, spectral interference counter-screen; IC50, µM; 200 tested, under 10 active; AID 602382; call rule not given here
DNMT1 inh conf: DNMT1 inhibition confirmation, single concentration; shares compounds with DNMT1 inh; DNMT1 molecular beacon HinP1I cleavage, fluorescence; inhibition, % at 10 µM; 8% of 2,300 active; AID 602385;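 active = average inhibition of at least 30% in the single-concentration confirmation test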
Beacon interf: beacon fluorescence artifact counter-screen | shares compounds with DNMT1 inh | DNMT1 molecular beacon spectral interference counterscreen, fluorescence 485/520 | activation (fluorescence interference), % at 10 µM | 1% of 2,300 active | AID 602387;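 active = activation of at least 30% at 10 µM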;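 note: DNMT1 catalytic domain with a HinP1I cleavage step and a FAM/dabcyl DNA beacon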
An asterisk follows results filed as active; . = no result given.

SMILES	LMPTP inh	Scp-1 inhibitor	CSN inh	SUMO1-SIM PPI	STEP inh	DNMT1 inh	DNMT1 inh conf	Beacon interf	others
O=C(COc1ccccc1[N+](=O)[O-])Nc1ccc2c(c1)OCO2	2	-7	-1	-6	-1	-7	.	.
c1ccc(-c2nc(-n3nc4ccccc4n3)nc3ccccc23)cc1	6	-18	-4	-6	3	-4	.	.
O=C(Nc1ccc(Cl)cc1)c1cc(-c2cccs2)on1	21	4	-1	16	8	50*	1	2
CC(C)Cc1nnc(NC(=O)Cc2cccs2)s1	6	19	26	1	10	63*	20	-3
Cc1ccc(NC(=O)CSc2sc3c(O)cc(=O)[nH]c3c2C#N)c(F)c1	-1	30	6	39	4	9	.	.
Fc1ccccc1COc1ccc(-c2nnn(Cc3ccccc3F)n2)cc1	3	-18	-4	3	-1	-7	.	.
COc1ccc(N(CC(=O)N/N=C/c2cccs2)S(=O)(=O)c2ccccc2)cc1	1	-7	1	-6	1	-5	.	.
O=S(=O)(NCc1ccccc1)c1cccc2nsnc12	1	9	3	-29	-1	85*	1	2
CC(/C=C/c1ccccc1F)=N\NC(=O)c1ccccc1	0	-9	-2	-16	-1	2	.	.
COc1ccc(C(C(=O)NC2CCCC2)N(C(=O)c2snc(-c3ccc(F)cc3)c2N)c2ccccc2)cc1 (stereo not drawn)	-4	-2	-3	2	-1	58*	3	4
CC(=O)c1ccc(N2CCN(C(=O)Cn3cnc(S(=O)(=O)N4CCCCC4)c3)CC2)cc1	-1	-9	-4	-5	-2	1	.	.
COc1ccc(NC(=O)c2noc3c2CCC3)cc1	7	83*	11	12	7	108*	5	0
COc1ccc(N2CCN(C(=O)c3ccccc3NC(=O)c3ccccc3)CC2)cc1	-1	-5	-2	-4	-1	1	.	.
O=C(O)c1ccc(-n2cccc2/C=C2/NC(=O)N(c3cccc(Cl)c3)C2=O)cc1	47	77*	35	-2	43*	94*	84*	-4	Beacon interf DR=>99
CC1(C(=O)NCC2CCOCC2)Cc2c(-c3cccc(C(F)(F)F)c3)ccnc2O1 (stereo not drawn)	-1	.	5	-4	1	84*	7	7
COc1ccc(/C=N/NC(=O)c2cc(-c3ccc4c(c3)OCO4)n[nH]2)cc1OC	1	-9	-5	3	-4	-11	.	.
CCCCCCc1c(O)c2ccccc2[nH]c1=O	1	-4	3	2	-1	-2	.	.
CCOC(=O)C1CCN(C(=O)Nc2ccc(OC(F)(F)F)cc2)CC1	0	-1	-1	28	-2	0	.	.
Cc1ccc(C(=O)C(C)OC(=O)Cn2cnc3c2c(=O)n(C)c(=O)n3C)cc1 (stereo not drawn)	-3	-5	-5	5	0	6	.	.
COc1ccc(N(CC(=O)Nc2ccccc2OC)S(=O)(=O)c2ccc(OC)c(OC)c2)cc1	0	-5	-1	1	0	2	.	.
O=C(Cc1ccccc1)Nc1ccc(N2CCCC2)cc1	37	2	11	-1	1	94*	6	-4
O=C(CN1C(=O)/C(=C\c2ccc(F)cc2)Oc2ccccc21)NCc1ccco1	-1	-5	-1	-1	1	52*	2	4
CCC(=O)N1CCC1(C)C(=O)NS(=O)(=O)c1cccc(C#N)c1 (stereo not drawn)	-1	.	2	-3	-1	-1	.	.
O=[N+]([O-])c1cccc(/C=C/c2nc(C=Nc3ccc4ccccc4c3)c(O)o2)c1	9	1	5	0	-1	53*	0	-4
CC(/C=C1\N=C(SCc2ccccc2)SC1=O)=C\c1ccccc1	2	3	5	0	6	80*	1	0
SMILES	LMPTP inh	Scp-1 inhibitor	CSN inh	SUMO1-SIM PPI	STEP inh	DNMT1 inh	DNMT1 inh conf	Beacon interf	others
O=C(O)C(c1ccccc1)N1C(=O)/C(=C\c2ccc(-c3ccc(Br)cc3)o2)SC1=S (stereo not drawn)	65*	20	147	91*	11	93*	93*	-2	Beacon interf DR=47*
CCCCOc1ccc(C(=O)NCC(=O)N(C)Cc2nc3ccccc3c(=O)[nH]2)cc1	-2	-6	-1	-3	0	19	.	.
Nc1ncnc2c1ncn2C1CCCC(CO)O1 (stereo not drawn)	-1	-8	2	5	0	80*	1	-2
CCC(=O)Nc1c(C#N)c2nc3ccccc3nc2n1C1CCCCC1	2	28	32	72*	3	94*	2	-1
CSc1ccc(/C=C(\NC(=O)c2ccc(C)cc2)C(=O)NN)cc1	-1	-5	1	-8	1	-1	.	.
COc1cc(CCc2ccccc2)c(C(=O)O)c(O)c1C/C=C(/C)CCC=C(C)C	2	1	14	77*	-1	61*	84*	-9	Beacon interf DR=>99
O=C(/C=C/c1ccco1)Nc1ccccc1C(=O)O	0	54*	14	7	11	80*	7	-6
CCOc1ccc(NC(=O)C2CC(=O)N(c3ccc4c(c3)OCCO4)C2)cc1OCC (stereo not drawn)	0	-4	3	-1	-1	-3	.	.
O=C(CSc1nnc(-c2ccc(OC(F)F)cc2)o1)NC(=O)NCc1ccco1	13	49	15	4	6	83*	26	4
Cc1ccccc1OCC(=O)N(Cc1ccco1)c1c(N)n(Cc2ccccc2)c(=O)[nH]c1=O	0	-10	-2	2	-1	-5	.	.
Nc1ccc2c(c1)[nH]c(=O)c1ccccc12	0	0	-6	-3	2	80*	6	1
COc1cccc(NC(=O)CSc2nnc(Cc3cccn3C)n2-c2ccc(F)cc2)c1	0	0	2	-9	-1	76*	3	5
Cc1ccc2nc(SCC(=O)N3CCC(C)CC3)nc(=O)n2c1	0	-1	1	0	0	2	.	.
O=C(Cc1ccc(F)cc1)N/N=C/c1ccccn1	-2	-4	-4	0	2	66*	1	-1
